Structures are written as SMILES.

One experiment concerns SH-SY5Y. The experiment in a line: Neuroprotective activity against H2O2-induced cell damage in human SH-SY5Y cells assessed as increase in cell viability preincubated for 24 hrs followed by H2O2 addition and measured after 4 hrs by MTT assay. It counts as functional, cell-based. In outline:
(§1)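 Cells at 3.5×10^4 cells/mL in 96-well plates were grown 24 h (37 °C, 5% CO2). Test agent was added at five concentrations for 24 h, then H2O2 (4.8 mM stock) to model and drug wells. After PBS washes, MTT (5 mg/mL) was added for 4 h, formazan was dissolved in DMSO and OD was read at 550 nm. Proliferation rate = (drug − injury OD)/(control − injury OD). EC50 came from a formula using maximum concentration and summed, maximal and minimal rates.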

The nature of experiment [1]: Neuroprotective activity against H2O2-induced cell damage in human HBMEC2 cells assessed as increase in cell viability preincubated for 24 hrs followed by H2O2 addition and measured after 4 hrs by MTT assay. It counts as functional, cell-based. The following applies: HBMEC-2. In a few lines: as §1

With `COc1cc(CNC(=O)/C=C/c2cc(OC)c(OC)c(OC)c2)ccc1OCc1nc(C)c(C)nc1C`, the EC50 was 11.5 µM in the experiment on SH-SY5Y and 3.55 µM in experiment [1].
The like results for `COc1cc(CNC(=O)/C=C/c2ccc(OC)c(OCc3nc(C)c(C)nc3C)c2)ccc1OCc1nc(C)c(C)nc1C` were, in that order, 11.6 µM and 14.6 µM.
On the same counts, the results for `COc1cc(CNC(=O)/C=C/c2ccc(OCc3nc(C)c(C)nc3C)c(OC)c2)ccc1O` are 10.2 µM and 11.6 µM.
As for `COc1cc(CNC(=O)/C=C/c2ccccc2OCc2nc(C)c(C)nc2C)ccc1O`, the concentration for a half-maximal effect (EC50) in the experiment on SH-SY5Y was 12 µM; in experiment [1], 6.65 µM.
The like results for `COc1cc(CNC(=O)/C=C/c2ccc(OC)c(OC)c2OC)ccc1OCc1nc(C)c(C)nc1C` were, in that order, 3.84 µM and 18.1 µM.
On the same counts, the results for `COc1cc(/C=C/C(=O)NCc2ccc(OCc3nc(C)c(C)nc3C)c(OC)c2)cc(OC)c1` are 8.66 µM and 12.9 µM.
The like results for `COc1cc(CNC(=O)/C=C/c2ccccc2OCc2nc(C)c(C)nc2C)ccc1OCc1nc(C)c(C)nc1C` were, in that order, 6.28 µM and 15.1 µM.
Take `COc1cc(CNC(=O)/C=C/c2ccccc2)ccc1O`: the EC50 with SH-SY5Y was 3.66 µM; in experiment [1], 9.8 µM.
The like results for `COc1cc(CNC(=O)/C=C/c2cccc(OC)c2OC)ccc1OCc1nc(C)c(C)nc1C` were, in that order, 7.15 µM and 6.31 µM.
On the same counts, the results for `COc1ccc(/C=C/C(=O)NCc2ccc(OCc3nc(C)c(C)nc3C)c(OC)c2)cc1O` are 8.56 µM and 13.5 µM.
`COc1ccc(/C=C/C(=O)NCc2ccc(OCc3nc(C)c(C)nc3C)c(OC)c2)cc1OC`: the EC50 with SH-SY5Y worked out at 4.47 µM; in experiment [1], 15.8 µM.
On the same counts, the results for `COc1cc(CNC(=O)/C=C/c2cccc(O)c2)ccc1O` are 8.62 µM and 5.75 µM.
With `COc1cc(CNC(=O)/C=C/c2ccc(OCc3nc(C)c(C)nc3C)cc2)ccc1O`, the EC50 in the experiment with SH-SY5Y was 5.37 µM; in experiment [1] it was 12.5 µM.
The like results for `COc1cc(CNC(=O)/C=C/c2ccccc2OC)ccc1O` were, in that order, 5.98 µM and 6.48 µM.
On the same counts, the results for `COc1cc(CNC(=O)/C=C/c2ccccc2O)ccc1O` are 9.76 µM and 7.46 µM.
On the same counts, the results for `COc1cc(/C=C/C(=O)NCc2ccc(OCc3nc(C)c(C)nc3C)c(OC)c2)ccc1OCc1nc(C)c(C)nc1C` are 11.1 µM and 14.5 µM.
Regarding `CC1=NN(c2ccccc2)C(=O)C1` [EDARAVONE], the concentration giving a half-maximal response (EC50) in the experiment with SH-SY5Y was 3.75 µM; in experiment [1] it was 4.61 µM.
The like results for `COc1cc(CNC(=O)/C=C/c2ccc(O)cc2)ccc1O` were, in that order, 6 µM and 8.04 µM.
`COc1ccc(OC)c(/C=C/C(=O)NCc2ccc(O)c(OC)c2)c1`: the EC50 in the experiment with SH-SY5Y is 9.5 µM; in experiment [1], 10.5 µM.
On to `COc1ccc(/C=C/C(=O)NCc2ccc(OCc3nc(C)c(C)nc3C)c(OC)c2)cc1`, for which the figures for the EC50 (with SH-SY5Y; in experiment [1]) were 5.05 µM and 6.56 µM, respectively.
On the same counts, the results for `Cc1nc(C)c(C)nc1C` [LIGUSTRAZINE] are 17.6 µM and 15.2 µM.
On the same counts, the results for `COc1cc(CNC(=O)/C=C/c2cccc(OCc3nc(C)c(C)nc3C)c2)ccc1O` are 8.09 µM and 10.6 µM.
Consider `COc1ccc(/C=C/C(=O)NCc2ccc(O)c(OC)c2)cc1`, for which the concentration for a half-maximal effect (EC50) with SH-SY5Y stood at 11.4 µM; in experiment [1] it was 10.4 µM.
On the same counts, the results for `COc1cc(/C=C/C(=O)NCc2ccc(OCc3nc(C)c(C)nc3C)c(OC)c2)ccc1O` are 13.4 µM and 5.81 µM.
On the same counts, the results for `COc1cc(CNC(=O)/C=C/c2cccc(O)c2)ccc1OCc1nc(C)c(C)nc1C` are 3.68 µM and 6.17 µM.
On the same counts, the results for `COc1cc(CNC(=O)/C=C/c2ccc(OCc3nc(C)c(C)nc3C)cc2)ccc1OCc1nc(C)c(C)nc1C` are 7.77 µM and 21.4 µM.
As for `COc1cc(CNC(=O)CCCC/C=C/C(C)C)ccc1O` [CAPSAICIN], the EC50 with SH-SY5Y worked out at 14 µM; in experiment [1] it was 16.4 µM.
The like results for `COc1cc(CNC(=O)/C=C/c2cc(OC)c(OC)c(OC)c2)ccc1O` were, in that order, 5.91 µM and 2.59 µM.
On the same counts, the results for `COc1cc(CNC(=O)/C=C/c2ccccc2)ccc1OCc1nc(C)c(C)nc1C` are 7.31 µM and 4.99 µM.
The like results for `COc1ccc(/C=C/C(=O)NCc2ccc(O)c(OC)c2)cc1O` were, in that order, 7.85 µM and 11.8 µM.
In the case of `COc1cc(CNC(=O)/C=C/c2cccc(OC)c2OC)ccc1O`, the EC50 in the experiment with SH-SY5Y came out at 5.49 µM; in experiment [1] it was 13.1 µM.
`COc1cccc(/C=C/C(=O)NCc2ccc(O)c(OC)c2)c1`: the values for the EC50 (in the experiment on SH-SY5Y; in experiment [1]) were 5.24 µM and 7.11 µM, respectively.
On the same counts, the results for `COc1cc(CNC(=O)/C=C/c2ccc(OC)c(OC)c2OC)ccc1O` are 7.45 µM and 4.82 µM.
Take `COc1cc(CNC(=O)/C=C/c2ccc(OC)c(OC)c2)ccc1O`: the values for the EC50 (in the experiment with SH-SY5Y; in experiment [1]) were 11 µM and 8.85 µM, respectively.
On the same counts, the results for `COc1ccc(OC)c(/C=C/C(=O)NCc2ccc(OCc3nc(C)c(C)nc3C)c(OC)c2)c1` are 11 µM and 11.8 µM.
On the same counts, the results for `COc1cc(/C=C/C(=O)NCc2ccc(O)c(OC)c2)cc(OC)c1` are 4.86 µM and 7.81 µM.
On the same counts, the results for `COc1cc(CNC(=O)/C=C/c2ccc(O)cc2)ccc1OCc1nc(C)c(C)nc1C` are 3.74 µM and 6.23 µM.
Take `COc1cc(CNC(=O)/C=C/c2cccc(OCc3nc(C)c(C)nc3C)c2)ccc1OCc1nc(C)c(C)nc1C`: the EC50 came out at 8.7 µM with SH-SY5Y and 12.8 µM in experiment [1].
On the same counts, the results for `COc1cc(/C=C/C(=O)NCc2ccc(O)c(OC)c2)ccc1O` are 9.3 µM and 6.34 µM.
On to `COc1cc(CNC(=O)/C=C/c2ccccc2O)ccc1OCc1nc(C)c(C)nc1C`, for which the EC50 in the experiment with SH-SY5Y came out at 5.3 µM; in experiment [1] it was 6.07 µM.
The like results for `COc1ccccc1/C=C/C(=O)NCc1ccc(OCc2nc(C)c(C)nc2C)c(OC)c1` were, in that order, 7.15 µM and 12 µM.
The like results for `COc1cc(CNC(=O)/C=C/c2ccc(OC)c(OCc3nc(C)c(C)nc3C)c2)ccc1O` were, in that order, 9.25 µM and 9.3 µM.
On the same counts, the results for `COc1cccc(/C=C/C(=O)NCc2ccc(OCc3nc(C)c(C)nc3C)c(OC)c2)c1` are 4.32 µM and 9.87 µM.
Regarding `COc1cc(OC)c(OC)cc1/C=C/C(=O)NCc1ccc(OCc2nc(C)c(C)nc2C)c(OC)c1`, the EC50 in the experiment on SH-SY5Y came to 3.62 µM; in experiment [1] it was 12.5 µM.
